# Compound activity deposited in PubChem BioAssay by several laboratories.
# B2AR ag: activates human beta-2 adrenergic receptor causing internalization | Am2.2-beta2AR cells, FAP receptor internalization, flow cytometry | AID 504454 | actives 0.43% (n = 340,000) | response, % (no concentration beside the values);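 active means response above a set limit, near 3 SD of response in nonfluorescent compounds, cut at about 42% in these data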
# CCR6 antag: CCR6 (human) receptor antagonism | P51684 | AID 493098 | CHO-K1 CCR6 PathHunter beta-arrestin, luminescence, CCL20-stimulated | actives 0.49% (n = 340,000) | inhibition, % at 20 µM;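 active means compounds whose inhibition of the agonist-driven luminescence signal at 20 µM reaches about 50%, limit read from the data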;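 further: cells stimulated with CCL20 at 14 nM final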
# APJ ag: agonists of human APJ apelin receptor | P35414 | CHO-K1 APJ PathHunter beta-arrestin, luminescence; 0% DMSO wells, 100% apelin | activation, % at 20 µM | actives 0.11% (n = 330,000) | AID 2520;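 active means activation more than six SD over the plate average, tested at 20 µM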
#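 assay system = CHO-K1 APJ beta-arrestin complementation cell line | input = cell density 1000 per well | dosing = compound 20 µM once, DMSO 1% | timing = compound 90 min 25 °C, reagent 1 h | measured by = luminescence from split beta-galactosidase complementation, Galacton Star/Emerald II substrate | read-out basis = APJ agonist activity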
# CXCR6 block: blocks human CXCR6 beta-arrestin recruitment; O00574; CHO-K1 PathHunter CXCR6 beta-arrestin, luminescence; inhibition, % at 20 µM; actives 0.36% (n = 360,000); in the data active means inhibition above about 34%, passing the limit was not always enough;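 further: antagonist mode with CXCL16 agonist at 10 nM final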
# Target sequence (O00574 whole entry, looked up): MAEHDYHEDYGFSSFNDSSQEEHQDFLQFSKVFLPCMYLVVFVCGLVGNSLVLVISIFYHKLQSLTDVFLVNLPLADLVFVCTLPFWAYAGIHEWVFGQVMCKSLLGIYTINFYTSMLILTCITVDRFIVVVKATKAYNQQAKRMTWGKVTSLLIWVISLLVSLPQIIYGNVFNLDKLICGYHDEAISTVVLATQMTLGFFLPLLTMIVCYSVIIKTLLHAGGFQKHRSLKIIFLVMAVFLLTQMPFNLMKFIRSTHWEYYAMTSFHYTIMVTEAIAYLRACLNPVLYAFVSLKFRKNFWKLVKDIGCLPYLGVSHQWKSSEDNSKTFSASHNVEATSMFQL
# EBI2 antag: antagonists of human EBI2 receptor; P32249; EBI2 beta-arrestin recruitment, luminescence, 7a,25-OHC stimulated; inhibition, % at 5 µM; actives 0.81% (n = 360,000); AID 651636; in the data active means inhibition above about 38%;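 further: enzyme fragment complementation signal reports receptor beta-arrestin coupling in cells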
# APJ antagonist: APJ receptor antagonism; P35414; CHO-K1 APJ beta-arrestin complementation, luminescence; inhibition, % at 20 µM; actives 0.32% (n = 330,000); AID 2521;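 active means inhibition above about 40% at 20 µM, limit read from the data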;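 further: cells challenged with 10 nM apelin-13 agonist together with compound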
# Hits are given with their value; n = inactive; x = no result shown. An excerpt weighted towards active compounds, which were near 1.8% of everything screened.
SMILES,B2AR ag,CCR6 antag,APJ ag,CXCR6 block,EBI2 antag,APJ antagonist
O=C1/C(=C\c2ccc(O)cc2)SC(=S)N1Cc1ccccc1,n,51.3,n,n,n,n
CCCCNc1c(-c2ccc(SC(C)CC)c(OC)c2)nc2ccc(C)cn12 (configuration not stated),n,n,n,n,55.0,n
CCc1nc2c(OCC(=O)C(C)(C)C)cccn2c1N(C=O)CC(=O)N(C)C,x,x,x,n,n,x
FC(F)(F)c1nnc(-c2ccccc2)nc1Oc1ccc(Cl)cc1Cl,n,56,n,n,n,n
O=C(O)Cn1cc(/C=C/[N+](=O)[O-])c2ccccc21,n,n,n,n,n,n
COc1cc(Br)cc(/C=C/c2ccc3cccc(O)c3n2)c1OC,n,n,n,n,n,n
O=C(NC(c1ccc(Cl)cc1)c1cc(Cl)c2cccnc2c1O)c1cccnc1 (configuration not stated),n,n,x,n,64.5,x
COc1ccccc1-c1n[nH]nc1C1=CC(=O)C[C@H](c2ccc(F)cc2)C1,x,x,x,n,n,x
Cn1nnnc1N=N/C(=N/Nc1ccccc1)c1ccccc1,n,86.9,n,44.4,n,n
O=C(NCc1ccco1)C1C(=O)Nc2ccccc2C(=O)N1C1CCCCC1 (configuration not stated),x,x,x,x,n,x
COc1cc(OC)cc(C(=O)N[C@H](C(=O)OCC(=O)c2c[nH]c3ccccc23)C(C)C)c1,n,n,n,n,n,n
CCOC(=O)c1c(NC(=O)COc2ccccc2C#N)sc2c1CC(C)(C)NC2(C)C,n,n,n,n,n,n
Cc1nc(C)c(-c2csc(Nc3cccc(O)c3)n2)s1,n,n,n,n,n,n
COc1cc(OC)cc(-c2nc3ccccc3c(=O)n2OC(=O)c2ccc(C)c(C)c2)c1,n,n,11.1,n,n,n
Cc1ccc(-c2noc(C3CCCN(S(=O)(=O)c4ccc5ccccc5c4)C3)n2)o1 (configuration not stated),n,n,n,n,n,n
Oc1ccc(/C=N/NC(=S)Nc2cccnc2)c(O)c1O,67,n,x,n,n,x
COCC(=O)N1C[C@H]2CON(C)[C@H]2C[C@H]1c1cccc(-c2ccccc2)c1,x,x,x,n,n,x
CC(C)(C)c1cnnn1-c1ccc(C(=O)CCl)cc1,44.6,64.6,n,n,n,n
COC(=O)/C=C\C(C#N)(C#N)N=Cc1ccc(OC)cc1,47.1,n,x,65.0,n,x
CS(=O)(=O)c1nc(-c2ccc(F)cc2)cc(C(F)(F)F)n1,73,n,x,n,n,x
COc1ccc(NC(=O)N(C)C[C@@H]2OCc3cnnn3CCCC(=O)N([C@H](C)CO)C[C@@H]2C)cc1,x,x,x,n,n,x
CCN(CC)C(=O)C1=C(C)N(CCCOC)C(=O)C(CC(=O)NCCc2ccccn2)C1 (configuration not stated),x,x,x,n,n,x
CCN(CC)c1ccc(NC2=C(Cl)C(=O)c3ccccc3C2=O)cc1,74.3,57.2,x,n,n,x
N#Cc1c(-c2ccc(Br)cc2)cc(-c2cccnc2)nc1N,n,n,n,n,n,n
CSc1ccc(/C=C(\C(=O)O)c2ccc(S(=O)(=O)N3CCCC3)s2)cc1,n,n,n,n,n,n
SMILES,B2AR ag,CCR6 antag,APJ ag,CXCR6 block,EBI2 antag,APJ antagonist
N#Cc1ccccc1NC(=O)CSC1=Nc2ccccc2C2CC=NN12 (configuration not stated),n,n,n,n,n,n
CCCC(=O)NC1=C(Cl)C(=O)c2ccccc2C1=O,n,106.7,x,99.0,n,x
CC1(C)Cc2c(c(N3CCOCC3)nc3sc4c(NCc5ccccc5)nnnc4c23)CS1,n,n,n,n,76.4,n
CS(=O)(=O)c1nc(-c2ccc(Br)cc2)cc(-c2ccccc2)c1C#N,n,n,n,n,81,n
COc1cccc(C(C[N+](=O)[O-])c2c(C)[nH]n(-c3ccccc3)c2=O)c1 (configuration not stated),n,n,n,n,n,n
Cc1ccc(NC(=O)CCCn2c(=O)[nH]c3ccsc3c2=O)cc1,n,n,n,n,n,n
CCOC(=O)C1CCN(C2=NC(=O)/C(=C/c3ccc(OC)c(OC)c3)S2)CC1,n,n,n,n,n,n
O=C(Cn1cc(/C=C\[N+](=O)[O-])c2ccccc21)Nc1ccccc1,84,n,n,n,n,n
O=C(COc1ccccc1)N=C1SC2CS(=O)(=O)CC2N1c1cccc(F)c1 (configuration not stated),48,n,n,n,n,n
CC(=O)c1cccc(OCC(=O)N(C)CC(=O)NCc2ccco2)c1,n,n,n,n,n,n
Cn1cnnc1SCc1ccc(C(=O)N=Nc2c(O)n(C)c3ccccc23)cc1,100.1,n,n,n,n,n
CC1CCN(C(=O)/C=C/c2ccc(C(C)(C)C)cc2)CC1,n,n,n,n,n,n
C=CCN(CC=C)S(=O)(=O)c1ccc(NC(=S)NC(=O)/C=C/c2cccc3ccccc23)cc1,n,51.8,n,n,n,n
O=C1C=CC(=O)N1c1ccccc1N1C(=O)C=CC1=O,n,107.9,x,72.5,n,x
CCCCN(C)c1c(C)nc2ccc(C(=O)NCCOc3ccc(OC)cc3)cn12,x,x,x,n,n,x
FC(F)(F)c1cnc(NNC(=S)Nc2ccccc2Cl)c(Cl)c1,n,84.9,n,81.6,n,n
CCN(CC)c1ccc(C(=S)N2CCN(c3ccccc3)CC2)cc1,n,n,n,n,64,n
CC1(C(=O)NS(=O)(=O)c2ccc3ccccc3c2)CCN1C(=O)Cc1ccc(-c2ccccc2)cc1 (configuration not stated),x,x,x,n,n,x
O=C(NCc1ccccc1)c1cc(C2CCCN(S(=O)(=O)c3ccccc3)C2)on1 (configuration not stated),x,x,x,n,n,x
Cc1ccc(N2C(=O)C3C(c4ccccc4)N4CCCN4C3(C)C2=O)cc1 (configuration not stated),43.5,n,n,n,n,n
COc1ccc(NS(=O)(=O)c2cccc(C(=O)NCc3ccccc3CN3CCCC3)c2)cc1,n,n,n,n,n,n
CCOc1cc(/C=C2/C(=O)ON=C2C)ccc1OCc1ccccc1F,76.8,n,n,n,n,n
Cc1ccc(Cc2cnc(N3C(=N)SC(c4ccccc4)C3=O)s2)cc1 (configuration not stated),n,62,n,n,n,n
O=c1[nH]c(-c2ccccn2)nc2sc(-c3ccccc3)cc12,n,n,x,n,87,x
Cc1cnc(C(=O)OCC(=O)Nc2cc(Cl)ccc2C#N)cn1,n,n,n,n,n,n
CC(=O)Oc1oc(-c2ccccc2)nc1C=Nc1ccccc1,n,n,n,n,n,n
CC1=CC(=O)C(C(C)=Nc2cccc(Cl)c2)C(=O)O1 (configuration not stated),n,n,x,n,n,x
